Activity calls are given as the source filed them.
What was measured:
Assay type in all cases: cell-based
[1] = biological target: T1, Peroxisome proliferator-activated receptor delta (Mus musculus) (UniProt P35396); assay: Agonist activity at PPARdelta in mouse 3T3L1 cells assessed as upregulation of PDK4 mRNA level at 10 uM after 6 days […] relative to control; conditions: 3T3-L1
T1 sequence (whole entry): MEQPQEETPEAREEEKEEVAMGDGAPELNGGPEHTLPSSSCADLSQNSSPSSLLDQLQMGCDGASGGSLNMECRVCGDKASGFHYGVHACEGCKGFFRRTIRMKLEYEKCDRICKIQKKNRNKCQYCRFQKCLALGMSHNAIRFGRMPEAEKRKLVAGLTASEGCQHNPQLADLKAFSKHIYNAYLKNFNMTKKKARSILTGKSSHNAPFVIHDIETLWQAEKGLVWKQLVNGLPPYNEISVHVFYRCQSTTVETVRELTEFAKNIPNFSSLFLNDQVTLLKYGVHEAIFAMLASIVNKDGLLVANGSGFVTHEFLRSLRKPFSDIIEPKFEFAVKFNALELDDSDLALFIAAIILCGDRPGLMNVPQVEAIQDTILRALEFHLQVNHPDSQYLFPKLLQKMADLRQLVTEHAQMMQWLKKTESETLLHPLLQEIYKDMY

[2] = biological target: T2, Peroxisome proliferator-activated receptor gamma (Mus musculus) (UniProt P37238); assay: Agonist activity at PPARgamma in mouse 3T3L1 cells assessed as upregulation of ATGL mRNA level at 10 uM after 6 days […] relative to control; conditions: 3T3-L1
T2 sequence (whole entry): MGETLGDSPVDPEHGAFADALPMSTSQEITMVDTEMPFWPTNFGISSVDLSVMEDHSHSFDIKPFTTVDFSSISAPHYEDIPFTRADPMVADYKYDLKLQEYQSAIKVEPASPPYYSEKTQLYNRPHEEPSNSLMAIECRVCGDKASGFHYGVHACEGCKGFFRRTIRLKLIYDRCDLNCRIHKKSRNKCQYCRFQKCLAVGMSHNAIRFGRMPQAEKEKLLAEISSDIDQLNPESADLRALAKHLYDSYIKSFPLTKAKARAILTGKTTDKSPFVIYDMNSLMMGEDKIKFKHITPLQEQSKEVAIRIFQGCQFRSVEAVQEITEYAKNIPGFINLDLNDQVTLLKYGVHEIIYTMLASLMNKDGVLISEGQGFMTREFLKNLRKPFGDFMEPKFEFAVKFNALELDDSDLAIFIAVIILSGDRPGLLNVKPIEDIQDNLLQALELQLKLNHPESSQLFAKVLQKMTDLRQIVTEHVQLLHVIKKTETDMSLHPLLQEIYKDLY

[3] = biological target: T2, Peroxisome proliferator-activated receptor gamma (Mus musculus); assay: Agonist activity at PPARgamma in mouse 3T3L1 cells assessed as upregulation of MCAD mRNA level at 10 uM after 6 days […] relative to control; conditions: 3T3-L1
[4] = biological target: T2, Peroxisome proliferator-activated receptor gamma (Mus musculus); assay: Agonist activity at PPARgamma in mouse 3T3L1 cells assessed as upregulation of HSL mRNA level at 10 uM after 6 days […] relative to control; conditions: 3T3-L1
[5] = biological target: T2, Peroxisome proliferator-activated receptor gamma (Mus musculus); assay: Agonist activity at PPARgamma in mouse 3T3L1 cells assessed as downregulation of CD36 mRNA level at 10 uM after 6 days […] relative to control; conditions: 3T3-L1
[6] = biological target: T2, Peroxisome proliferator-activated receptor gamma (Mus musculus); assay: Agonist activity at PPARgamma in mouse 3T3L1 cells assessed as upregulation of ADPN mRNA level at 10 uM after 6 days […] relative to control; conditions: 3T3-L1
[7] = biological target: T2, Peroxisome proliferator-activated receptor gamma (Mus musculus); assay: Agonist activity at PPARgamma in mouse 3T3L1 cells assessed as downregulation of FATP mRNA level at 10 uM after 6 days […] relative to control; conditions: 3T3-L1
[8] = biological target: T2, Peroxisome proliferator-activated receptor gamma (Mus musculus); assay: Agonist activity at PPARgamma in mouse 3T3L1 cells assessed as downregulation of FABP mRNA level at 10 uM after 6 days […] relative to control; conditions: 3T3-L1
[9] = biological target: T2, Peroxisome proliferator-activated receptor gamma (Mus musculus); assay: Agonist activity at PPARgamma in mouse 3T3L1 cells assessed as downregulation of DGAT mRNA level at 10 uM after 6 days […] relative to control; conditions: 3T3-L1
[10] = biological target: T3, Peroxisome proliferator-activated receptor gamma (Homo sapiens) (UniProt P37231); assay: Transactivation of PPARgamma (unknown origin) expressed in HEK293 cells co-transfected with AP2-PPRE by luciferase reporter gene assay
T3 sequence (whole entry): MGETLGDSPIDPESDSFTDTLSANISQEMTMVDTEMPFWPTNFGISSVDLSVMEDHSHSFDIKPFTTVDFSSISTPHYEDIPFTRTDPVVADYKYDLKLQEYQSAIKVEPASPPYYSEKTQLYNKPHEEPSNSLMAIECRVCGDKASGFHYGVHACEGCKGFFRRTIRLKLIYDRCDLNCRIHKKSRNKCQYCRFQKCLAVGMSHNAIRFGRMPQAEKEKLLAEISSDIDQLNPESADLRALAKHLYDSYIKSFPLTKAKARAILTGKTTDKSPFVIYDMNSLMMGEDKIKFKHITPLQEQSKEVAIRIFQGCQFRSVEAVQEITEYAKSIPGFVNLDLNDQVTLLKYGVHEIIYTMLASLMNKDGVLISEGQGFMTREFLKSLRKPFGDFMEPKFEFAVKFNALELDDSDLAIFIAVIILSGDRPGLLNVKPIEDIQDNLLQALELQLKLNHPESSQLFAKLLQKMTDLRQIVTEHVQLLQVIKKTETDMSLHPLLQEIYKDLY
Summary of the method: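 PPRE reporter plasmid (AP2 promoter element) transiently co-transfected into HEK-293 cells with RXR, PPARγ and β-galactosidase vectors using Lipofectamine 2000. Cells were treated across a dose–response series, plotted on a log(μM) axis from about −2 to 2. Luciferase was read as relative light units on a luminometer and normalised to β-galactosidase activity measured with ONPG.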

Measured: Activity

Cc1ccc(CNCCCN(Cc2ccc(C(=O)O)cc2)Cc2cc(C(F)(F)F)cc(C(F)(F)F)c2)cc1
active: [1] | [2] | [3] | [4] | [5] | [6] | [7] | [8] | [9] | [10]
